Published values from different studies.
Compare with care: the assays were run in different laboratories.
CASP7: Caspase-7 (CASP7, Homo sapiens, UniProt P55210)
glgA: glgA (Escherichia coli, UniProt P0A6U8)

For C#Cc1n[nH]c2c(-c3cn(C(C)c4ccccn4)c(=O)[nH]c3=O)cc(F)cc12 (stereo not shown), the inhibition was 14.7% (Phosphatidylinositol 4,5-bisphosphate 3-kinase catalytic subunit gamma isoform (PIK3CG, Homo sapiens, UniProt P48736); enzyme activity, inhibitor; 1 µM).
N=C(N)c1ccc2cc(OC(=O)c3ccc(N=C(N)N)cc3)ccc2c1 gave an inhibition of 6% (Ubiquitin carboxyl-terminal hydrolase isozyme L3 (UCHL3, Homo sapiens, UniProt P15374); enzyme activity, inhibitor; 10 µM).
CCN(CC)CCCC[C@H](NC(=O)[C@H](CC(C)C)NC(=O)[C@H](C)NC(=O)[C@H](Cc1ccccc1)NC(=O)c1ccc(C(C)(C)C)cc1)C(=O)N[C@@H](CO)C(=O)OC gave a ΔTm of 0.35 °C (CREB-binding protein (CREBBP, Homo sapiens, UniProt Q92793); thermal stability, DSF; 25 µM).
The inhibition of CC(=O)N[C@@H](CC(=O)O)C(=O)N[C@@H](CC(N)=O)C(=O)N[C@@H](CC(C)C)C(=O)N[C@H](C=O)CC(=O)O is reported as 43% (CASP7; enzyme activity, inhibitor; 50 nM).
Cc1nn(C)cc1-c1nc2c(N3CCN(Cc4ccc(Cl)cc4)CC3)c(Cl)cnc2[nH]1 gave a remaining binding of 87% (Dual specificity testis-specific protein kinase 1 (TESK1, Homo sapiens, UniProt Q15569); binding, competition with immobilised ligand; 1 µM).
For OC[C@H]1NC[C@@H](O)[C@@H]1O, the activity vs control was 72% (glgA; enzyme activity, inhibitor; 500 µM).
Nc1ncc(-c2nc(N3CCOCC3)nc(N3CCOCC3)n2)c(C(F)F)n1 has a remaining signal of 115% (5-hydroxytryptamine receptor 1B (Htr1b, Rattus norvegicus, UniProt P28564); cell-free assay, radioligand; 10 µM).
O=C(Nc1cccnn1)N1CCN([C@@H]2CCOc3cc(C(F)(F)F)ccc32)CC1 has an inhibition of 45% (Alpha-2B adrenergic receptor (ADRA2B, Homo sapiens, UniProt P18089); ligand displacement; 20 µM).
The Km of Nc1ncnc2c1ncn2[C@@H]1O[C@H](COP(=O)(O)OP(=O)(O)O[C@H]2O[C@H](CO)[C@@H](O)[C@H](O)[C@H]2O)[C@@H](O)[C@H]1O is reported as 420 µM (glgA; enzyme activity, substrate).
CN(C)C(=O)COC(=O)Cc1ccc(OC(=O)c2ccc(NC(=N)N)cc2)cc1 has an inhibition of 0% (CASP7; enzyme activity, inhibitor; 10 µM).
With C=CC(=O)N1CCC[C@@H](n2nc(-c3ccc(Oc4ccccc4)cc3)c3c(N)ncnc32)C1 the remaining signal was 195% (Dual specificity tyrosine-phosphorylation-regulated kinase 1B (DYRK1B, Homo sapiens, UniProt Q9Y463); cell-free assay; 0.1 µM).
COc1ncccc1-c1cnn2ccc(N3CCN(C(=O)OC(C)C)CC3)nc12 gave a remaining binding of 86% (Mitogen-activated protein kinase kinase kinase 15 (MAP3K15, Homo sapiens, UniProt Q6ZN16); binding, competition with immobilised ligand; 1 µM).
CSCC[C@H](NC(=O)[C@@H](NC(=O)[C@@H](N)Cc1ccc(O)cc1)C(C)C)C(=O)NCC(=O)N[C@@H](Cc1c[nH]cn1)C(=O)O gave an Emax of 60% (Melanocyte-stimulating hormone receptor (Mc1r, Mus musculus, UniProt Q01727); cAMP, agonist; HEK293).
